Experimental findings from ChEMBL document CHEMBL1144664, “Design, synthesis, and SAR of new pyrrole-oxindole progesterone receptor modulators leading to 5-(7-fluoro-3,3-dimethyl-2-oxo-2,3-dihydro-1H-indol-5-yl)-1-methyl-1H-pyrrole-2-carbonitrile (WAY-255348)” (J Med Chem, 2008) are described below.

For data set [1], the target named is T1, Mineralocorticoid receptor (Homo sapiens, UniProt P08235).
T1 sequence (P08235 whole entry): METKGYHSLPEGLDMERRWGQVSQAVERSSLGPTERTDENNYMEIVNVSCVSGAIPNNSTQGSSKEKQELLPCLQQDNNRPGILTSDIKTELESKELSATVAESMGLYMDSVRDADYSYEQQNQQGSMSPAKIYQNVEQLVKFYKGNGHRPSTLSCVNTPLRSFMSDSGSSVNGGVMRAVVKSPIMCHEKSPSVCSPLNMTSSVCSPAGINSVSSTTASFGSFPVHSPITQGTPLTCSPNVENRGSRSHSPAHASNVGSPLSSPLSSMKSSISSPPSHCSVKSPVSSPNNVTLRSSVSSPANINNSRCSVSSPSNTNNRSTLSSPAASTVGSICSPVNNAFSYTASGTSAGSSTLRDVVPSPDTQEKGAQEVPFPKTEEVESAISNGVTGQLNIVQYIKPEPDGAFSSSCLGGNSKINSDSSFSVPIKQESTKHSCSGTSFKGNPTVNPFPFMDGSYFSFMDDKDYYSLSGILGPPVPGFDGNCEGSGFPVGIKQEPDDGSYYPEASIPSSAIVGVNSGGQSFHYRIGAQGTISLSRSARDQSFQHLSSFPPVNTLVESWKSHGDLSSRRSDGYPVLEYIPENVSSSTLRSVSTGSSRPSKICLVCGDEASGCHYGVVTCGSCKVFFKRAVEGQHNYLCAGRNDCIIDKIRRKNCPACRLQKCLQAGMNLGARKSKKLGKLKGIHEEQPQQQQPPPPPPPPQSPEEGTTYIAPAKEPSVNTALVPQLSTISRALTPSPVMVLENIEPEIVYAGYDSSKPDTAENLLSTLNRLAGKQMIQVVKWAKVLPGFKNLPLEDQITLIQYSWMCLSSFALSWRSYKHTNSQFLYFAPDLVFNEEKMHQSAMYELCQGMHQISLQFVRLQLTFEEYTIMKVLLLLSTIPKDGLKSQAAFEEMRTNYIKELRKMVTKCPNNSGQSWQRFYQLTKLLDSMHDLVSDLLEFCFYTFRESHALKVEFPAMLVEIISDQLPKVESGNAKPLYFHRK
The data set is described as follows: Antagonist activity at human MR ligand binding domain expressed in african green monkey COS7 cells in presence of aldosterone by Gal4 hybrid assay. The format is cell-based, COS-7. The gist of the method:
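Gal4-steroid receptor LBD fusion plasmid plus GAL4_UAS (5 copies, E1b TATA)-luciferase reporter, 50 ng/well each, transfected 16 h into COS-7 cells grown in phenol red-free DMEM with 10% charcoal/dextran-treated FBS. Compound treatment 20 h, then luciferase read-out. Antagonist mode uses 3 nM aldosterone (hMR) or 5 nM 17β-estradiol (hER). Values are the average of at least duplicate determinations.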

The test system of data set [2] is Rhesus monkey. The data set is described as follows: Effect on cell proliferation in rhesus monkey assessed as number of mitotic cells per 1000 cells.
For data set [3], the system named is Rhesus monkey. The data set is described as follows: Effect on basalis KI67 assessed as number of KI67 labeled cells of rhesus monkey. The class given is functional, Macaca mulatta. An outline of the steps: (§1)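 Adult female rhesus macaques (n=3) with regular cycles dosed 10 mg/(kg·day) po in 2% Tween 80/0.5% methylcellulose with cherry flavoring for 28 days from cycle day 2. Serum estradiol and progesterone measured every 3 days. Necropsy on day 28. Uterine weights are of half the uterus; KI-67 and mitotic indices counted per 1000 cells. Values given as mean ± SE.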

For another data set, the target named is T2, Progesterone receptor (Homo sapiens, UniProt P06401).
T2 sequence (P06401 whole entry): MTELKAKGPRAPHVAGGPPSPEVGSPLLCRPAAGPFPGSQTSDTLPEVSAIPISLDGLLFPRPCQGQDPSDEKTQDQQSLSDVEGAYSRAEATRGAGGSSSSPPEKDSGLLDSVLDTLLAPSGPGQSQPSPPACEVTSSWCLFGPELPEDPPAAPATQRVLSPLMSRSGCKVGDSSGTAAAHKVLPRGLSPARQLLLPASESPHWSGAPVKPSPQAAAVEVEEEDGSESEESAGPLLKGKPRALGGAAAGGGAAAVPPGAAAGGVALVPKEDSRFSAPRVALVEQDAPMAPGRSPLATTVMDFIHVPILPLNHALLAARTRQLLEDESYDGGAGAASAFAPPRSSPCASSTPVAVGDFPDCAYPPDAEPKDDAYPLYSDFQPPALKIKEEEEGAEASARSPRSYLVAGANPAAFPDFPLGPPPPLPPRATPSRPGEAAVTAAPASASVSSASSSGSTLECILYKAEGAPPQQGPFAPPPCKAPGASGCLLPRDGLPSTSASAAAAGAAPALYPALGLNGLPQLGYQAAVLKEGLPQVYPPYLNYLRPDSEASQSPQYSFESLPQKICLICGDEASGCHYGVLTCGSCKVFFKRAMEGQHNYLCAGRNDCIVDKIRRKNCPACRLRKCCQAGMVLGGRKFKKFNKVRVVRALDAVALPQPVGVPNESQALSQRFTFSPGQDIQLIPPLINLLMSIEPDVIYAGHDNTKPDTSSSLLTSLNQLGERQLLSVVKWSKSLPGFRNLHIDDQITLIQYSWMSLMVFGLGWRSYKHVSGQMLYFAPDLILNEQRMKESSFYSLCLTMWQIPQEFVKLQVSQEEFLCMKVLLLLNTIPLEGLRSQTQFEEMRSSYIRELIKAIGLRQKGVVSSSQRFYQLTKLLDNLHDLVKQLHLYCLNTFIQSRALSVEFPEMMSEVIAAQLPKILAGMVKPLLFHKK
The data set is described as follows: Displacement of [3H]R5020 from human PR in human T47D cells by whole cell assay. The format is cell-based. For orientation: Loss of bound radioactivity is the signal in a displacement assay; it reports binding, not function.

Data set [4] concerns Rhesus monkey. The data set is described as follows: Effect on cell proliferation in rhesus monkey assessed basalis mitotic index. The format is functional, Macaca mulatta. An outline of the steps: as §1
The nature of data set [5]: Volume of distribution at steady state in Sprague-Dawley rat at 0.5 mg/kg, iv. The format is ADME, organism-based. Further details: dose 0.5 mg/kg, route intravenous. Conditions: in vivo, read-out: Vdss. The gist of the method:
(§2)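 Female Sprague–Dawley rats dosed as 1-in-4 cassette or discrete studies. iv in DMSO/PEG200 20:80; po in aqueous 2% Tween 80/0.5% methyl cellulose. Parameters reported: C0, Cmax, t1/2, plasma clearance, Vss, AUC0-inf and %F.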

For another data set, the species on record is Rattus norvegicus. The data set is described as follows: Antagonist activity in rat uterus assessed as progesterone-induced decidualization response in stromal cells. The format is functional. An outline of the steps:
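Female rat decidualization model: compound given orally in 0.5% methyl cellulose/2% Tween 80 to antagonize the progesterone-induced decidual response of uterine stromal cells. ED50 reported.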

In data set [6] the test system is Rhesus monkey. The data set is described as follows: Effect on myometrial weight of rhesus monkey. The format is functional, Macaca mulatta. An outline of the steps:
as §1

A short description of data set [7]: Plasma clearance in cynomolgus monkey at […], iv. The class given is ADME, organism-based, Macaca fascicularis. Further details: dose 0.25 mg/kg, route intravenous.
The nature of data set [8]: Half life in Sprague-Dawley rat at 1 mg/kg, iv. The format is ADME, organism-based. On the set-up: dose 1 mg/kg, route intravenous. Conditions: in vivo. The gist of the method: as §2
Data set [9] in a line: Cmax in Sprague-Dawley rat at 5 mg/kg, po. The format is ADME, organism-based. Further details: dose 5 mg/kg, route oral. The conditions noted are these: in vivo. The gist of the method:
as §2

A short description of data set [10]: Plasma clearance in Sprague-Dawley rat at 1 mg/kg, iv. The format is ADME, organism-based. On the set-up: dose 1 mg/kg, route intravenous. An outline of the steps:
as §2

The nature of data set [11]: Drug level in cynomolgus monkey at […], iv. The format is ADME, organism-based, Macaca fascicularis. On the set-up: dose 0.25 mg/kg, route intravenous. Conditions: in vivo.
A short description of data set [12]: Plasma clearance in Sprague-Dawley rat at 0.5 mg/kg, iv. Further details: dose 0.5 mg/kg, route intravenous. The class given is ADME, organism-based. An outline of the steps:
as §2

Data set [13] relates to Rhesus monkey. In words: Effect on endometrium thickness of rhesus monkey. The format is functional, Macaca mulatta. The gist of the method:
as §1

Data set [14] can be described thus: Volume of distribution at steady state in Sprague-Dawley rat at 1 mg/kg, iv. The format is ADME, organism-based. On the set-up: dose 1 mg/kg, route intravenous. Conditions: in vivo, read-out: Vdss. The gist of the method: as §2

SMILES strings stand for the structures.

Consider `Cn1c(C#N)ccc1-c1cc(F)c2c(c1)C(C)(C)C(=O)N2`, for which the figures for the IC50 (in data set [1]; on Progesterone receptor) were 3.7 µM and 0.0041 µM, respectively. The Activity in the data set with Rhesus monkey [2] amounted to 2.2; with Rhesus monkey [3] it was 0; in the data set on Rhesus monkey [4], 0; in the data set with Rhesus monkey [6] it was 1760 mg; in the data set with Rhesus monkey [13], 2.2 mm. Further, the Vd came out at 2.9 L/kg in data set [5] and 2.4 L/kg in data set [14]. For the same molecule, the ED50 (usually the midpoint of the dose-response relation) in the data set listed under Rattus norvegicus was 0.3 mg/kg. Also, the clearance (commonly the rate of elimination divided by the concentration) in data set [7] turned out to be 7 mL/min/kg; in data set [10] it was 4 mL/min/kg; in data set [12], 4 mL/min/kg. In addition, in data set [8], the half-life (commonly the time needed for the level to fall by half in the phase considered) is 9.4 h. Also, the Cmax – broadly, the peak of the concentration-time curve – in [9] was 414 ng/mL. Moreover, the C0 in data set [11] was 178 ng/mL.
